Test results: PubChem BioAssay AID651999 (Sanford-Burnham Center for Chemical Genomics, 2013)
Out of some 360,000 compounds screened, about 1,400 (0.39%) were called active. This is one part of a sample in which actives are shown more often than they occur.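 How the source made its calls: active means pattern-corrected inhibition above about 35%, with an unprinted fluorescence ratio check between 0.5 and 1.5 (limit read from the data, passing the limit was not always enough); inactive means the rest.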

These compounds were tested against COP9 signalosome complex subunit 5 (Homo sapiens) (UniProt Q92905) (assay: CSN5 deneddylase inhibitors on cullin-RING ligase – biochemical, fluorescence polarization, uHTS, primary screen (AID 651999;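 further: 0% = enzyme with substrate and 100% = substrate without enzyme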)). Details: Purified CSN, SCF-Nedd8-OG deneddylation, at 12.5 µM, stronger effect = higher value.
Outline: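 Assay system: purified human Csn5 enzyme expressed in HEK293T cells; measure: % inhibition; also added: SCFSkp2-Nedd8OG substrate at 10 nM final; technique: fluorescence polarization; times: reaction 90 min, room temperature; medium: Tris buffer pH 7.5, NaCl, DTT, Tween-20, trehalose, ovalbumin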

Sequence of COP9 signalosome complex subunit 5 (Homo sapiens) (Q92905 whole entry, looked up, one chain of several): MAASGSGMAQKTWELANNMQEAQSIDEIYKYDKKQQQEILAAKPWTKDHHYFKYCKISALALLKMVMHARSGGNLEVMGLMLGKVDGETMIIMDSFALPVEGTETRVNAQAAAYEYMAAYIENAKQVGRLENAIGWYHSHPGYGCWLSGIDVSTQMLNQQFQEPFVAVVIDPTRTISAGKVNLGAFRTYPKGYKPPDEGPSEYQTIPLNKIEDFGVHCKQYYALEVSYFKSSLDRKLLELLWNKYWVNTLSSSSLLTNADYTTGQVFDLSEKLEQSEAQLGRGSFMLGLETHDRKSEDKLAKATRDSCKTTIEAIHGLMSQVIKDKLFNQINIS

Compound	inhibition
Cc1ccc(NC(=O)COc2ccc(/C=N\NC(=O)c3cccnc3)cc2)cc1C	158% (active)
Cc1cccc(-c2cnc(C(O)c3cc(C)cc(C)c3)[nH]2)c1 (stereo not drawn)	-2.61% (inactive)
O=C(NCCc1ccccc1)C(=O)NCC1OCCN1S(=O)(=O)c1cccs1 (stereo not drawn)	0% (inactive)
Cc1ccc2nc(-c3ccncc3)cc(C(=O)Nc3ccc(OC(F)F)cc3)c2c1	42% (active)
Cc1cccc(NC(=O)C2CC(=O)OC23CCCC3)c1 (stereo not drawn)	-1.93% (inactive)
C=CCSc1nc2c(c(=O)[nH]1)C(C(C)C)C(C#N)=C(N)O2 (stereo not drawn)	-4.61% (inactive)
Cc1ccc(-c2nn(-c3ccccc3)cc2/C=C2\SC(=S)N(CCCCCC(=O)O)C2=O)o1	66.1% (active)
CN1/C(=c2/s/c(=C3/C(=O)N(c4ccccc4)NC3=Nc3ccccc3)n(C)c2=O)C(C)(C)c2ccccc21	41.7% (active)
Cc1ccc(NC(=O)CN(C)S(=O)(=O)c2cnc[nH]2)cc1C	-2.5% (inactive)
O=C(CNC(=O)c1ccccc1F)c1ccc(Br)cc1	3.53% (inactive)
COc1cc(N2CCCC2)c(OC)cc1/C=C(/C#N)c1cccc(Br)c1	40.3% (active)
Nc1nnc2c(C(F)(F)F)nc3ccccc3n12	0.57% (inactive)
Cc1ccc(-n2nc3ccc(NC(=O)/C=C/c4ccco4)cc3n2)cc1C	62.3% (active)
CC(Oc1ccc(-c2ccccc2)c(F)c1)c1ccn(S(=O)(=O)c2cccc3ccccc23)n1 (stereo not drawn)	3.61% (inactive)
CCc1c(O)nc(SCC(=O)Nc2ccccc2)n(C(C)CC)c1=O (stereo not drawn)	2.98% (inactive)
Nc1c(-c2ccc(F)cc2)cnc2ncnn12	2.66% (inactive)
C=CCn1c(=S)[nH]c2scc(-c3ccco3)c2c1=O	35.8% (active)
O=C(Nc1ccc(N2CCN(C(=O)c3cccs3)CC2)cc1)c1cccnc1Cl	-0.71% (inactive)
CCN(C(=O)Cc1c(C(=O)O)n(CC)c2ccccc12)c1ccccc1C	-2.24% (inactive)
Cc1ccc(-c2nc3c(C)cc(Br)cn3c2Cc2ccccc2)cc1	-3.35% (inactive)
CCCC(=O)n1nc(NCc2ccc(OC)cc2)nc1NCc1ccc(OC)cc1	0.03% (inactive)
CCC(C)NC(=O)N[C@@H](CCSC)C(=O)O (stereo partly drawn)	-1.26% (inactive)
C=CCn1c(SCc2cccc(F)c2)nc2cc(C(=O)N3CCC(C(N)=O)CC3)ccc2c1=O	0.76% (inactive)
COc1ccc(CCc2nc(-c3cccs3)no2)cc1	1.58% (inactive)
CCN(CC(=O)Nc1ccc2c(c1)OCCO2)Cc1cc(=O)oc2cc(C)c(C)cc12	4.55% (inactive)

Compound	inhibition
Cc1cc(Br)cn2c(Cc3cccc(F)c3)c(-c3cccc(Br)c3)nc12	1.9% (inactive)
Cc1cccc(-c2cnc(C(O)c3ccc4ccccc4c3)[nH]2)c1 (stereo not drawn)	39.3% (active)
CC(C)Cn1c(N)c(C(=O)NCc2cccs2)c2nc3ccccc3nc21	36% (active)
CCOC(=O)C1CCCN(CCSc2ccc(C)cc2)C1 (stereo not drawn)	-0.91% (inactive)
COc1ccc(CCNC2=CC(=O)CC(C)(C)C2)cc1	-5.48% (inactive)
Oc1ccc(N=Cc2c(O)ccc3ccccc23)cc1	58.2% (active)
COC1=C/C(=C/c2c(N)n3nc(CC(=O)N4CCOCC4)sc3nc2=O)C=CC1=O	16.1% (inactive)
O=C(O)c1ccccc1NC(=S)NC(NC(=O)c1ccccc1[N+](=O)[O-])C(Cl)(Cl)Cl (stereo not drawn)	0.72% (inactive)
COc1ccc(C)cc1NC(=O)c1cc(-c2ccccc2)nc2c1cnn2C(C)C	-2.82% (inactive)
OC[C@@H]1CN(Cc2cccs2)C[C@H](n2cnc3c(Nc4ccccc4)ncnc32)O1	1.6% (inactive)
CN(C)N=Nc1ccc2nc[nH]c2c1	-1.48% (inactive)
Cc1cc(N(C)C)cc(C)[n+]1[O-]	-2.98% (inactive)
Cc1ccc(CC2C(=O)N(c3ccc(F)cc3)C(=O)C2C)cc1 (stereo not drawn)	-0.88% (inactive)
Cc1cccn2c(=O)c3cc(C(=O)NC4CCCCC4)sc3nc12	38.6% (active)
Cc1ccc(OCCNC(=O)c2cccc(S(=O)(=O)N3CCN(Cc4ccccc4)CC3)c2)cc1	-1.93% (inactive)
COc1ccc(C(C(=O)NC2CCCC2)N(CCCO)C(=O)Cn2nnc(-c3ccc(C)o3)n2)cc1 (stereo not drawn)	-1.83% (inactive)
COCc1cc(C)nc(Nc2cc(C)ccc2C)c1C#N	2.37% (inactive)
COc1cccc(/C=N/NC(=O)c2[nH]nc3c2CCc2ccccc2-3)c1O	67% (active)
COCCCn1c(C(=O)NC2CCCCC2)cc2c(=O)n3cccc(C)c3nc21	-3.61% (inactive)
CCCN(CC1CC1)C(=S)NC(=O)c1ccccc1Br	-6.61% (inactive)
O=C(CCN1C(=O)c2ccncc2C1=O)Nc1ccc2c(c1)OCCO2	5.06% (inactive)
COc1ccc(NC(=O)C2CCC(CNc3c(N4CCCCC4)c(=O)c3=O)CC2)c(OC)c1 (stereo not drawn)	1.79% (inactive)
Cc1cccc(N2CCN(C(=O)/C=C/c3ccco3)CC2)c1C	-6.8% (inactive)
Cc1cccc(N(C)C(=O)CN2C(=O)COc3ccc(S(=O)(=O)N4CCCCCC4)cc32)c1	-4.61% (inactive)
COc1cc(/C=C2/C(=O)NN(c3cccc(Cl)c3)C2=O)cc(Br)c1O	44.4% (active)

Compound	inhibition
O=C(NCC1CCCO1)/C(=C/c1ccc(Cl)cc1)NC(=O)c1ccccc1 (stereo not drawn)	-2.86% (inactive)
CCOc1ccc(/C=C(/NC(=O)c2ccccc2)C(=O)NCCC(=O)O)cc1	-10.6% (inactive)
CCSc1nc(C)c(CCOc2cccc(C)c2)c(=O)[nH]1	-18.6% (inactive)
CC1COc2ccccc2N1S(=O)(=O)c1ccccc1 (stereo not drawn)	-12.8% (inactive)
O=C(NCCCO)/C(=C\C=C\c1ccccc1)NC(=O)c1ccccc1Cl	-3.06% (inactive)
O=C(NCc1cccs1)c1ccc(Br)o1	-0.05% (inactive)
Cc1cccc(OCC(=O)NCCNC(=O)c2cccnc2)c1	0.16% (inactive)
O=C(COC(=O)c1cc(=O)[nH]c2ccccc12)Nc1nc(-c2cccc(Br)c2)cs1	3.39% (inactive)
COc1ccc(Nc2cc(Sc3ccc(OC)cc3)ncn2)cc1	-0.7% (inactive)
CCN(CC(=O)NCC(=O)Nc1cccc(C)c1C)Cc1ccccc1	1.96% (inactive)
Cc1nonc1OCCn1nnnc1N	-0.98% (inactive)
C/C(=N\NC(N)=S)c1cccnc1	-5.1% (inactive)
COc1ccc2c(c1)c(=Cc1ccc(N(C)C)cc1)c1cc(-c3ccccc3)[n+](C)n12	61.6% (active)
Cc1ccc(NC(=O)COc2ccc(-n3ccnc3)cc2)cc1Cl	0% (inactive)
C#CCOCCOCCOCCNc1nc(N2CCN(C(=O)C([C@@H](C)O)n3cc([C@@H](N)CCCCN)nn3)CC2)nc(N2CCN(C(=O)[C@H](CCCCN)n3cc(CN)nn3)CC2)n1 (stereo partly drawn)	37% (active)
CCOC(=O)CN(C)S(=O)(=O)c1ccc(-c2cc(C(=O)OC)sc2C(F)(F)F)cc1	1.34% (inactive)
COc1ccc(C2=Nc3ccccc3NC(=O)C2N(C(=O)c2cc3ccccc3[nH]2)c2ccccc2)cc1 (stereo not drawn)	1.01% (inactive)
CC(=O)c1cc(NC(=O)c2ccccc2)c(=O)oc1/C=C/N(C)C	55.4% (active)
CCOc1ccc(NS(=O)(=O)c2ccc(C)c(C(N)=O)c2)cc1	8.11% (inactive)
O=C(CC1SC(N2CCOCC2)=NC1=O)Nc1ccccc1F (stereo not drawn)	-4.57% (inactive)
C=CCN(c1ccc(Cl)cc1)S(=O)(=O)c1cccc(C(=O)OCC(=O)N(C)C)c1	-4.63% (inactive)
Cc1ccc(CSCC2Nc3ccc(C(=O)N4CCN(c5ccc(F)cc5)CC4)cc3NC2=O)cc1 (stereo not drawn)	25.2% (inactive)
O=C(O)C(c1ccccc1)N1C(=O)/C(=C\c2ccc(-c3cccc(Cl)c3)o2)SC1=S (stereo not drawn)	93.7% (active)
Cc1ccccc1-n1nc(C)c2cc(C(=O)NC3CC3)sc21	-0.46% (inactive)
COc1ccc(Cc2nnc(SCC(=O)N(c3ccccc3)C(C)C)n(N)c2=O)cc1	2.75% (inactive)

Compound	inhibition
O=C(CN1CCN(c2ncc(C(F)(F)F)cc2Cl)CC1)Nc1ccc2c(c1)OCO2	4.43% (inactive)
Cc1ccc(-c2nnc(C)c(N3CC(C)OC(C)C3)n2)cc1 (stereo not drawn)	4.31% (inactive)
COc1cc(/C=N\NC(=O)c2nonc2N)c(OC)cc1Br	3.66% (inactive)
N#Cc1cc([N+](=O)[O-])ccc1Oc1cccc(/C=N/NC(=O)c2ccc(Cl)cc2)c1	1.22% (inactive)
CCOC(=O)N1CCN(S(=O)(=O)N2CCCC(C(=O)NCCCN3CCC(C)CC3)C2)CC1 (stereo not drawn)	2.45% (inactive)
COc1ccc(NC(=O)CC2SC(N3CCCCC3)=NC2=O)cc1OC (stereo not drawn)	0.22% (inactive)
Cc1ccc(Cc2cnc(N)s2)o1	36.5% (active)
Cc1c(CNCCc2ccccc2)c(C(=O)O)c(C)n1-c1ccccc1	-2.52% (inactive)
CC1(C)C=Cc2c(ccc3c2OC[C@@H](c2ccc(O)cc2O)C3)O1	1.92% (inactive)
O=C(CC1Oc2ccccc2NC1=O)NCCCN1CCN(Cc2ccccc2)CC1 (stereo not drawn)	-8.5% (inactive)
O=C(CCN1C(=O)c2ccccc2C1=O)NNC(=O)c1ccc(Cl)cc1Cl	-5.29% (inactive)
CC[n+]1cc(C)ccc1/C=C/c1ccc(N(C)C)cc1	35.4% (active)
CCCCCCCC1(C)NC(=O)N(CC(=O)Nc2cc(C)on2)C1=O (stereo not drawn)	-7.92% (inactive)
COc1ccc(C(c2nnnn2C2CCCC2)N2CCN(C/C=C/c3ccccc3)CC2)cc1 (stereo not drawn)	-3.45% (inactive)
CCCC/C(C)=N/NC(=O)NC1CCCCC1	-3.54% (inactive)
O=C(COc1ccc(S(=O)(=O)N2CCCCC2)cc1)NCc1ccccn1	-4.23% (inactive)
O=C(CCN1C(=O)COc2ccccc21)NCCCN1CCN(c2ccc(F)cc2)CC1	-4.53% (inactive)
CCCNC(=O)C(=O)Nc1cc2c3c(c1)CCC(=O)N3CCC2	-1.23% (inactive)
O=C(CCC(=O)N1CCCC1)Nc1ccc([N+](=O)[O-])cc1	-2.97% (inactive)
N#Cc1c(NC(=O)CCCN2C(=O)c3ccccc3C2=O)oc(-c2ccccc2)c1-c1ccccc1	-3.56% (inactive)
CC(C)(C)c1ccc(C(=O)N2CCC(C(=O)N3CCCCC3)CC2)cc1	-2.5% (inactive)
CNS(=O)(=O)c1ccc(N2CCCC2=O)c([N+](=O)[O-])c1	-1.32% (inactive)
CCOC(=O)C1(Cc2cccc(OC)c2)CCN(C(C)CC(C)(C)O)CC1 (stereo not drawn)	0.5% (inactive)
